Screening results from PubChem.
RBBP9 inhibitor: blocks human serine hydrolase RBBP9. recombinant RBBP9, FP-Rh probe fluorescence polarization. inhibition, % at 7.94 µM. hit rate 0.2% among 220,000. AID 1515;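 active = inhibition above the campaign mean of all tested compounds plus 3 SD, cut at about 14% in these data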;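 also: plate controls were DMSO wells with RBBP9 for no effect and wells lacking RBBP9 protein for full effect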
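System: RBBP9 protein / Quantity: 2.5 µM RBBP9 dispensing solution, before mixing / Also added: Serine-hydrolase probe FP-Rh, 375 nM pre-mixing / Dosing: 7.94 µM single dose, 0.794% DMSO / Timing: enzyme-compound preincubation 30 min, then probe labeling 45 min, 25 °C / Signal: FP readout at 525/598 nm / Controls: DMSO-treated enzyme wells and wells lacking RBBP9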
eIF4H FP inh: inhibitors of RNA binding by human eIF4H. eIF4H fluorescence polarization binding assay. AID 2012. inhibition, % at 35 µM. hit rate 0.94% among 290,000. Q15056;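 also: calls also rest on retests at 20 µM and on dose response follow-up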
PABP1 MLLE inh: inhibitors of microRNA-mediated deadenylation, human PABP1 MLLE binding; inhibition, % at 20 µM; AID 588489; hit rate 0.36% among 360,000; GST-MLLE / FITC-PAM2 fluorescence polarization; P11940; in the data active = inhibition above about 35%, passing the limit was not always enough;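 also: plate controls were DMSO wells with GST-MLLE for no effect and wells lacking GST-MLLE protein for full effect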
Target sequence (P11940 whole entry, looked up): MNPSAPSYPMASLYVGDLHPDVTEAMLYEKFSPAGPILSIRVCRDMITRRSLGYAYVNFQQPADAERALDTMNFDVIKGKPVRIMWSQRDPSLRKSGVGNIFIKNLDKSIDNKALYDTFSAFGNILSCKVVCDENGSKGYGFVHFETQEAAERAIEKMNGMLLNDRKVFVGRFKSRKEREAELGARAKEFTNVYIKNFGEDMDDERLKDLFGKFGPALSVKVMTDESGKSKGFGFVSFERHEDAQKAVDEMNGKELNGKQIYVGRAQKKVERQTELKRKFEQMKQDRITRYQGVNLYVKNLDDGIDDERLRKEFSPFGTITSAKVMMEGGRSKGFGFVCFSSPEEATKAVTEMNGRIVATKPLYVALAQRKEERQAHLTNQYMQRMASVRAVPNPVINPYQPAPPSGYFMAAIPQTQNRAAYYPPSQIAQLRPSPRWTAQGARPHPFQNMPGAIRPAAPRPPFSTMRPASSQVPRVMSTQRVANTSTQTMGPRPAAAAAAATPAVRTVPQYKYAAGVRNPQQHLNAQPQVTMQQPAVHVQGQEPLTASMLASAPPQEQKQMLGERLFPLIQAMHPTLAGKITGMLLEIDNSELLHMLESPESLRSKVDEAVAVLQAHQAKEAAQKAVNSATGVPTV
PABP FP inh: blocks human PABP binding to poly(A) RNA; P11940; fluorescence polarization; calls only at 35 µM; hit rate 1% among 290,000; AID 2014;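 also: calls also rest on retests at 20 µM and on dose response follow-up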
TCR CD3 inh: human TCR-CD3 binding inhibition; TAMRA-labeled TCR probe fluorescence, biochemical; inhibition, % at 9.4 µM; hit rate 0.37% among 360,000; in the data active = inhibition above about 19%;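 also: recombinant mutant TCR 2C K166C tagged with TAMRA read by polarization; 0% = receptor in buffer alone and 100% = receptor with positive control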
Active calls of the source: *; i = inactive; ? = inconclusive; nt = no result given; + = active, no number; ! = a repeat was not active. A selection: hits, their analogues and other compounds. The true share with any hit is near 1.6%. Unless noted, no rule for the calls is given here.

SMILES	RBBP9 inhibitor	eIF4H FP inh	PABP1 MLLE inh	PABP FP inh	TCR CD3 inh
FC(F)(F)c1nc2nc(Cl)c(Cl)nc2[nH]1	nt	nt	-6	nt	-2
CN1/C(=C\C(=O)c2cccc([N+](=O)[O-])c2)Sc2ccccc21	nt	11	39*	i	-5
Cn1c(Cc2c[nH]c3ccccc23)n[nH]c1=S	-9	6.5*	-18	i	4
O=C(Nn1c(O)c(C=C2N=c3ccccc3=N2)sc1=S)c1cccc(Cl)c1	-4	66	-72	+	7
Cc1n[nH]c(=O)nc1NCc1ccc(Cl)cc1	-9	-2	-1	i	-3
COc1cccc(S(=O)(=O)N(C)C[C@@H]2Oc3ncc(Br)cc3C(=O)N([C@H](C)CO)C[C@@H]2C)c1	nt	nt	nt	nt	5
c1cc2c3c(cccc3c1)NC1(CCCC1)N2	nt	nt	43*	nt	4
O=C(CN1C(=O)/C(=C2\SC(=S)N(CCS(=O)(=O)O)C2=O)c2ccccc21)Nc1cccc(Br)c1	nt	93*	15	+	9
COc1cc(/C=N/n2c(-c3ccc4c(c3)NC(=O)CO4)csc2=Nc2cccc(C)c2)ccc1O	0	0	-10	i	-6
Cc1ccc(C)c(S(=O)(=O)C(C#N)c2nc3ccccc3nc2N2CC(C)OC(C)C2)c1 (stereo not given)	-9	78*	3	+	-6
Cc1nn(CC(=O)NC2CCCCC2)c(C)c1[N+](=O)[O-]	nt	nt	9	nt	0
COC(=O)c1cc2c(c3c4ccccc4n(S(=O)(=O)c4ccc(C)cc4)c13)C(=O)N(Cc1ccccc1)C2	nt	nt	nt	nt	-3
CN(C)c1ccc(NC(=O)CSc2nnc(-c3ccco3)c(-c3ccco3)n2)cc1	nt	93*	25	+	0
O=S1(=O)c2ccc(Br)cc2OC2CCCC[C@@H]2N1Cc1ccccc1 (stereo not given in full)	nt	nt	nt	nt	6
COc1cccc(N=Cc2ccc(O)cc2O)c1	6	?	-28	?	-1
CCN(CC)c1ccc(Nc2nc(-c3cccnc3)cs2)cc1	nt	-2	-79	i	0
CCOC(=S)N/C(=N\S(C)(=O)=O)c1ccccc1	-6	-8	39*	i	5
O=C(Nc1ccccc1OC(F)F)c1cc2c(s1)CCC2	-8	84*	1	i	8
CCC(CC)NC(=O)Nc1cccc(C)c1C	-5	-4	1	i	-1
CCCCS(=O)(=O)N1C2=NC(C(=O)OCC)=C(C(=O)OCC)C3N(Cc4ccc(Br)cc4)c4ccccc4[C@]23C[C@H]1C(=O)OC (stereo not given in full)	nt	nt	nt	nt	-8
COc1cc2c(cc1OC)[N+]([O-])=C(c1ccccc1)C2=O	nt	nt	nt	nt	3
N#C/C(=C\c1ccc(C(=O)O)cc1)c1ccccn1	-1	64*	-4	+	-3
Cc1nc(C/C(=N\N)c2ccc(O)cc2O)cs1	0	-10	-8	i	2
CC(CS(=O)(=O)c1ccc2c(c1)NC(=O)CS2)C(=O)NCc1ccccc1Cl (stereo not given)	nt	67	-28	+	2
Cc1ccc(Cn2c(C(C)Nc3nc(-c4ccc(C)cc4)cs3)nc3cc(Cl)c(Cl)cc32)cc1 (stereo not given)	nt	85*	2	i	0
SMILES	RBBP9 inhibitor	eIF4H FP inh	PABP1 MLLE inh	PABP FP inh	TCR CD3 inh
COC(=O)[C@]12C[C@H](CC(=O)NCc3cccc4ccccc34)C(=O)N(Cc3ccc4c(c3)OCO4)C1=C[C@H](COCc1ccccc1)O[C@@H]2C	nt	nt	nt	nt	-8
Cn1cc(CC(=O)Nc2ccc(Nc3cccnc3)c(Br)c2)c2ccccc21	nt	nt	nt	nt	6
Cc1oc(-c2ccc(Cl)cc2)cc1-c1nn2c(-c3ccco3)nnc2s1	nt	64*	nt	+	nt
COC(=O)c1cc2c(c3c4cc(F)ccc4n(S(=O)(=O)c4cccc(C)c4)c13)C(=O)N(Cc1ccc(N(C)C)cc1)C2	nt	nt	nt	nt	-2
C[C@H](O)[C@@H]1CN2CCc3ccc(-c4ccc5c(c4)OCO5)cc3[C@@H]2C[C@@H]1N(C)Cc1cc(Cl)cc(Cl)c1	nt	nt	nt	nt	9
O=C(Cc1cccs1)OCC(=O)c1ccco1	1	24	24	i	2
CCOC(=O)CC(NS(=O)(=O)c1ccc2[nH]cc(C(=O)O)c(=O)c2c1)c1ccc(OCC)c(OC)c1 (stereo not given)	nt	79*	-4	+	-3
O=c1[nH]ncc(NCc2ccc(Cl)cc2)c1Cl	3	0	-10	+	3
O=[N+]([O-])c1cc([N+](=O)[O-])c2c(=Nc3ccccc3)n(-c3ccccc3)n(O)c2c1	7	17	7	i	26*
O=C(COc1ccc(S(=O)(=O)N2CCOCC2)cc1Cl)N1CCCC1	nt	-12	-4	i	5
Cc1ccccc1NC(=O)NNC(=O)c1ccc2ccccc2c1	nt	4	1	i	-2
Oc1ccc(/C=N/N2CCOCC2)c(O)c1O	-5	98*	33	+	14
Fc1ccc2c(c1)c1n[nH]c(=S)nc1n2CCc1ccccc1	nt	-10	40*	i	-1
CC1CC(C)(C)OC(C[N+]2(C)CCCCC2)O1 (stereo not given)	-8	0.6*	-132	+	9
CC(C)Oc1ccc(C(=O)NC2(C(F)(F)F)N=C3SCCN3C2=O)cc1 (stereo not given)	-6	-7	46*	i	0
CCCCOCCCNC(=O)C[C@H]1C[C@@]2(C(=O)OC)C(=C[C@H](C(C)(C)C)O[C@@H]2C)N(Cc2ccc3c(c2)OCO3)C1=O	nt	nt	nt	nt	-10
O=C(/C=C/c1ccco1)NC(=S)NNC(=O)c1ccco1	-8	92	7	+	0
C#CCNC(=O)C[C@H]1C[C@@]2(C(=O)OC)C(=C[C@H](C(C)(C)C)O[C@@H]2C)N(CCc2ccc(OC)c(OC)c2)C1=O	nt	nt	nt	nt	0
CCOC(=O)C1=C(CC)Nc2ccccc2N=C1NC(=O)c1cc(C)on1	nt	nt	-6	nt	6
CN(C)CCOC(c1ccccc1)c1ccccc1	-12	1.6*!	-6	i	4
O=C(C(=O)N1CCN(C(=O)C2CCCC2)CC1)c1cccc(C(F)(F)F)c1	nt	nt	nt	nt	5
NS(=O)(=O)c1ccc(NC(=O)CSc2ccccn2)cc1	-7	-6	3	i	7
Brc1ccc(C2Nc3cccc4cccc(c34)N2)o1	-3	99*	36	+	nt
c1ccc(C2=NNC(c3ccccn3)=NN2)nc1	nt	7	43*	i	3
CC(C(=O)Nc1ccc(C(=O)O)c(O)c1)N1C(=O)/C(=C\c2ccco2)SC1=S (stereo not given)	nt	100*	-15	+	nt
SMILES	RBBP9 inhibitor	eIF4H FP inh	PABP1 MLLE inh	PABP FP inh	TCR CD3 inh
COC(=O)C1=C(C)N(Cc2cccc(C(F)(F)F)c2)C(=NCc2ccc3c(c2)OCO3)NC1c1cccc(Cl)c1 (stereo not given)	nt	nt	nt	nt	-10
CC(O)c1n(C)c(Cl)c[n+]1C (stereo not given)	6	0	-120	+	-1
COc1ccc(-n2cnnc2SCC(=O)Nc2cc(C)on2)cc1	4	63*	-6	+	-1
COC(=O)c1ccccc1NC(=O)Cc1nc(-c2ccccc2)sc1-c1ccc(C)cc1	-10	+	-19	+	11
COC(=O)N1C[C@H](Oc2ncccn2)[C@H]2C[C@@H]1c1ccccc1O2	nt	nt	nt	nt	6
C=CCOC(=O)C1=C(C)OC(N)=C(C#N)C1c1ccc2c(c1)OCO2 (stereo not given)	-9	0	11	i	2
